Assay results reported in ChEMBL document CHEMBL1144509, “Identification of some novel AHAS inhibitors via molecular docking and virtual screening approach” (Bioorg Med Chem, 2007).
Peptide text beside a SMILES is read from it.

Experiments:
[1] = tested on: Brassica rapa subsp. oleifera; experiment: Herbicidal activity against Brassica campestris L assessed as inhibition of rape root growth at 100 ug/ml; type: functional
Summary of the method: (§1)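 Rape seeds pre-soaked 4 h in distilled water, then set on filter paper in 6-cm dishes wetted with 2 ml test solution, usually 10 seeds per plate, duplicate plates. Germination in the dark for 72 h at 28 (±1) °C. Mean length of 10 roots measured. Percent inhibition calculated against distilled-water controls.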

[2] = Inhibition of Arabidopsis thaliana AHAS
Summary of the method: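 Purified recombinant plant AHAS. Colorimetric assay in 50 mM potassium phosphate pH 7.0 with 50 mM pyruvate, 1 mM thiamine diphosphate, 10 mM MgCl2 and 10 µM FAD, compounds given as emulsions, 30 min at 37 °C. Stopped with 10% H2SO4, then 60 °C for 15 min to convert acetolactate to acetoin. Acetoin developed with 0.5% creatine and 5% α-naphthol for 15 min at 60 °C, read at A525.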

[3] = tested on: Brassica rapa subsp. oleifera; experiment: Herbicidal activity against Brassica campestris L assessed as inhibition of rape root growth at 10 ug/ml; type: functional; summary of the method: as §1

SMILES | inhibition at 100 µg/mL [1] | Ki [2] | inhibition at 10 µg/mL [3]
O=C(O)c1ccc(SSc2ccc(C(=O)O)cn2)nc1 | 12.1% | 15.2 µM | 6%
CC(O)C(NC(=O)OCC1c2ccccc2-c2ccccc21)C(=O)O (stereo unspecified) | 25.7% | – | 0%
CC(NC(=O)OCC1c2ccccc2-c2ccccc21)C(=O)O (stereo unspecified) | 12.9% | – | 0%
O=C(O)c1cccc(F)c1C(=O)O | 0% | – | 0%
O=C(O)CC(NC(=O)OCc1ccccc1)C(=O)O (stereo unspecified) | 0% | – | 0%
NC(=O)CCC(NC(=O)OCC1c2ccccc2-c2ccccc21)C(=O)O (stereo unspecified) | 13.9% | – | 0%
O=C(O)C(Cc1c[nH]c2ccccc12)NSc1ccccc1[N+](=O)[O-] (stereo unspecified) | 74.8% | 90.7 µM | 60.5%
NC(=O)CCC(NC(=O)OCc1ccccc1)C(=O)O (stereo unspecified) | 6.3% | – | 0%
O=C1/C(=C2\Nc3ccc(S(=O)(=O)O)cc3C2=O)Nc2ccc(S(=O)(=O)O)cc21 [INDIGOTINDISULFONATE] | 0% | 42.1 µM | 0%
O=C(O)c1cc(-c2cc(C(=O)O)c3ccccc3n2)nc2ccccc12 | 1.4% | – | 0%
N[C@@H](Cc1ccc(O)cc1)C(=O)N[C@@H](Cc1ccccc1)C(=O)O (H-Tyr-Phe-OH) | 0% | – | 0%
O=C(NC(Cc1c[nH]cn1)C(=O)O)OCc1ccccc1 (stereo unspecified) | 0% | – | 0%
O=C(O)C(Cc1ccc(O)cc1)NSc1ccccc1[N+](=O)[O-] (stereo unspecified) | 0% | – | 0%
O=C(O)Cc1cccc(CC(=O)O)c1 | 2.6% | – | 0%
